Calls of active or inactive are those of the source. No cut-off for these calls is given here.

The target of one data set is Bromodomain-containing protein 4 (Homo sapiens, UniProt O60885). The data set is described as follows: Inhibition of BRD4 bromodomain1 (unknown origin) using peptide histone H4 (SGRGACKGGACKGLGAC-KGGAACKRHGSGSK-biotin) as substrate incubated for 15 mins followed by substrate addition measured after 1 hr by alphascreen assay.
Details: not given
In general terms: Bead proximity is the source of the signal in Alpha formats.
As to `Cc1noc(C)c1-c1ccc2c(c1)C(c1ccccc1)N(Cc1cn(CCOCCn3cc(CN4C(=O)Nc5ccc(-c6c(C)noc6C)cc5C4c4ccccc4)nn3)nn1)C(=O)N2` (stereo not given), the IC50 (in general, the midpoint of a concentration-inhibition curve) is less than 2.1 nM.
`Cc1noc(C)c1-c1ccc2c(c1)C(c1ccccc1)N(Cc1cn(CCOCCOCCOCCn3cc(CN4C(=O)N(C)c5ccc(-c6c(C)noc6C)cc5C4c4ccccc4)nn3)nn1)C(=O)N2C` (stereo not given) had an IC50 of 7.7 nM.

Another data set deals with BXPC-3. The data set is described as follows: Antiproliferation activity against human BxPC3 cells assessed as reduction in cell viability at 2.5 uM incubated for 48 hrs by MTT assay relative to control. It is filed as functional.
Details: not given
Put shortly: (§1)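 Single-concentration screen at 2.5 μM against BxPc3 and Mia-capa2 pancreatic cancer cells. Read-out is percent growth inhibition.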
On the technique in general: Tetrazolium assays rely on reduction of a dye to a coloured formazan, in cell work by metabolically active cells.
As to `Cc1noc(C)c1-c1ccc2c(c1)C(c1ccccc1)N(Cc1cn(CCOCCn3cc(CN4C(=O)Nc5ccc(-c6c(C)noc6C)cc5C4c4ccccc4)nn3)nn1)C(=O)N2` (stereo not given), the Activity is reported as 52.1%.
Consider `Cc1noc(C)c1-c1ccc2c(c1)C(c1ccccc1)N(Cc1cn(CCOCCOCCOCCn3cc(CN4C(=O)N(C)c5ccc(-c6c(C)noc6C)cc5C4c4ccccc4)nn3)nn1)C(=O)N2C` (stereo not given), for which the Activity was determined as 61.3%.

In another data set the test system is MIA PaCa-2. Description: Antiproliferation activity against human MIAPaCa2 cells assessed as reduction in cell viability at 2.5 uM incubated for 48 hrs by MTT assay relative to control. The format is functional.
Details: not given
A digest of the protocol:
as §1
Consider `Cc1noc(C)c1-c1ccc2c(c1)C(c1ccccc1)N(Cc1cn(CCOCCn3cc(CN4C(=O)Nc5ccc(-c6c(C)noc6C)cc5C4c4ccccc4)nn3)nn1)C(=O)N2` (stereo not given), for which the Activity was found to be 54.4%.
For `Cc1noc(C)c1-c1ccc2c(c1)C(c1ccccc1)N(Cc1cn(CCOCCOCCOCCn3cc(CN4C(=O)N(C)c5ccc(-c6c(C)noc6C)cc5C4c4ccccc4)nn3)nn1)C(=O)N2C` (stereo not given), the Activity is 68.4%.

For a further data set, the system named is HCT-116. Description: Antiproliferation activity against human HCT116 cells assessed as reduction in cell viability at 2 uM incubated for 48 hrs by MTT assay relative to control. It is filed as functional.
Details: not given
A digest of the protocol:
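HCT116 colon cancer cells screened at a single 2.0 μM concentration. Read-out is percent growth inhibition.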
For `Cc1noc(C)c1-c1ccc2c(c1)C(c1ccccc1)N(Cc1cn(CCOCCn3cc(CN4C(=O)Nc5ccc(-c6c(C)noc6C)cc5C4c4ccccc4)nn3)nn1)C(=O)N2` (stereo not given), the Activity was found to be 55.6%.
With `Cc1noc(C)c1-c1ccc2c(c1)C(c1ccccc1)N(Cc1cn(CCOCCOCCOCCn3cc(CN4C(=O)N(C)c5ccc(-c6c(C)noc6C)cc5C4c4ccccc4)nn3)nn1)C(=O)N2C` (stereo not given), the Activity came out at 83.6%.

The next data set relates to HCT-116. Description: Antiproliferation activity against human HCT116 cells assessed as reduction in cell viability incubated for 48 hrs by MTT assay. It is filed as functional, cell-based. Particulars: HCT-116, 48 h. Put shortly:
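HCT116 cells treated across a concentration gradient. IC50 was taken from dose–response curves, reported as mean ± SD of at least three independent experiments.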
On to `Cc1noc(C)c1-c1ccc2c(c1)C(c1ccccc1)N(Cc1cn(CCOCCOCCOCCn3cc(CN4C(=O)N(C)c5ccc(-c6c(C)noc6C)cc5C4c4ccccc4)nn3)nn1)C(=O)N2C` (stereo not given), for which the IC50 was found to be 162 nM.

A further data set relates to HCT-116. Description: Induction of cell cycle arrest in human HCT116 cells assessed as accumulation at G0/G1 phase at 0.16 uM incubated for 48 hrs by flow cytometry.
Details: not given
It is filed as functional, cell-based. A digest of the protocol: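 HCT116 cells exposed to 0.16 μM for 48 h. Cell cycle phase distribution was measured, including the G0/G1 fraction.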
(In general: A flow cytometer gives signals particle by particle.)
On to `Cc1noc(C)c1-c1ccc2c(c1)C(c1ccccc1)N(Cc1cn(CCOCCOCCOCCn3cc(CN4C(=O)N(C)c5ccc(-c6c(C)noc6C)cc5C4c4ccccc4)nn3)nn1)C(=O)N2C` (stereo not given), for which the outcome was Active.

Another data set relates to HCT-116. Description: Antiproliferation activity against human HCT116 cells assessed as reduction in cell viability for 12 days by crystal violet staining based plate clone-forming analysis. The format is functional. As to conditions: dose microM 0.008-0.165, time 12.0 day. Put shortly: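 Plate colony-formation assay in HCT116 cells with 12 days of compound exposure at several concentrations.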
Consider `Cc1noc(C)c1-c1ccc2c(c1)C(c1ccccc1)N(Cc1cn(CCOCCOCCOCCn3cc(CN4C(=O)N(C)c5ccc(-c6c(C)noc6C)cc5C4c4ccccc4)nn3)nn1)C(=O)N2C` (stereo not given), for which the inhibition entry was “Dose-dependent effect”.

For the next data set, the system named is HCT-116. Description: Induction of apoptosis in human HCT116 cells assessed as downregulation of c-myc protein expression at 1 uM incubated for 48 hrs by western blot analysis. The format is functional, cell-based.
Details: not given
Put shortly: (§2)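 HCT116 cells treated at 1 μM for 48 h. Bcl-2, HEXIM1, BRD4 and c-Myc protein levels were measured by western blot.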
`Cc1noc(C)c1-c1ccc2c(c1)C(c1ccccc1)N(Cc1cn(CCOCCOCCOCCn3cc(CN4C(=O)N(C)c5ccc(-c6c(C)noc6C)cc5C4c4ccccc4)nn3)nn1)C(=O)N2C` (stereo not given): the outcome was Active.

The next data set has as its system HCT-116. Description: Induction of apoptosis in human HCT116 cells assessed as decrease in Bcl2 protein expression level at 1 uM incubated for 48 hrs by western blot analysis. It is filed as functional, cell-based.
Details: not given
A digest of the protocol:
as §2
For the compound `Cc1noc(C)c1-c1ccc2c(c1)C(c1ccccc1)N(Cc1cn(CCOCCOCCOCCn3cc(CN4C(=O)N(C)c5ccc(-c6c(C)noc6C)cc5C4c4ccccc4)nn3)nn1)C(=O)N2C` (stereo not given), the result was Active.

The test system of another data set is HCT-116. Description: Induction of apoptosis in human HCT116 cells assessed as upregulation of HEXIM1 protein expression at 1 uM incubated for 48 hrs by western blot analysis. It is filed as functional, cell-based.
Details: not given
Put shortly:
as §2
As for `Cc1noc(C)c1-c1ccc2c(c1)C(c1ccccc1)N(Cc1cn(CCOCCOCCOCCn3cc(CN4C(=O)N(C)c5ccc(-c6c(C)noc6C)cc5C4c4ccccc4)nn3)nn1)C(=O)N2C` (stereo not given), the result was Active.

In another data set the test system is HCT-116. The data set is described as follows: Induction of apoptosis in human HCT116 cells assessed as upregulation of BRD4 expression at 1 uM incubated for 48 hrs by western blot analysis. The format is functional, cell-based.
Details: not given
Put shortly: as §2
Turning to `Cc1noc(C)c1-c1ccc2c(c1)C(c1ccccc1)N(Cc1cn(CCOCCOCCOCCn3cc(CN4C(=O)N(C)c5ccc(-c6c(C)noc6C)cc5C4c4ccccc4)nn3)nn1)C(=O)N2C` (stereo not given), the outcome was Active.

The subject of a further data set is HCT-116. The data set is described as follows: Induction of apoptosis in human HCT116 cells assessed as activation of downstream effector Caspase 3 at 1 uM incubated for 48 hrs by western blot analysis. The format is functional, cell-based.
Details: not given
For the compound `Cc1noc(C)c1-c1ccc2c(c1)C(c1ccccc1)N(Cc1cn(CCOCCOCCOCCn3cc(CN4C(=O)N(C)c5ccc(-c6c(C)noc6C)cc5C4c4ccccc4)nn3)nn1)C(=O)N2C` (stereo not given), the result was Active.

The next data set concerns CT26. Description: Antitumor activity against […] xenografted in C57BL/6 mouse assessed as tumor suppression at 10 mg/kg, iv administered for 14 days and measured every two days relative to control. It is filed as functional. Particulars: C57BL/6, CT26, iv, 336 h, time 14 day, read-out: GI.
Turning to `Cc1noc(C)c1-c1ccc2c(c1)C(c1ccccc1)N(Cc1cn(CCOCCOCCOCCn3cc(CN4C(=O)N(C)c5ccc(-c6c(C)noc6C)cc5C4c4ccccc4)nn3)nn1)C(=O)N2C` (stereo not given), the inhibition in vivo at 10 mg/kg worked out at 33.8%.

The subject of the next data set is CT26. The data set is described as follows: Antitumor activity against […] xenografted in C57BL/6 mouse assessed as tumor suppression at 13.6 mg/kg, iv administered for 14 days and measured every two days relative to control. It is filed as functional. As to conditions: C57BL/6, CT26, iv, 336 h, time 14 day, read-out: GI.
With `Cc1noc(C)c1-c1ccc2c(c1)C(c1ccccc1)N(Cc1cn(CCOCCOCCOCCn3cc(CN4C(=O)N(C)c5ccc(-c6c(C)noc6C)cc5C4c4ccccc4)nn3)nn1)C(=O)N2C` (stereo not given), the inhibition in vivo at 13.6 mg/kg turned out to be 11.5%.

The test system of the next data set is CT26. The data set is described as follows: Anticancer activity against […] xenografted in C57BL/6 mouse assessed as cell morphological changes measured at 20 mg/kg, iv administered for 14 days by hematoxylin staining based immunohistochemical analysis. The format is functional, organism-based. As to conditions: time 14.0 day.
For `Cc1noc(C)c1-c1ccc2c(c1)C(c1ccccc1)N(Cc1cn(CCOCCOCCOCCn3cc(CN4C(=O)N(C)c5ccc(-c6c(C)noc6C)cc5C4c4ccccc4)nn3)nn1)C(=O)N2C` (stereo not given), the result was Active.

For a further data set, the system named is CT26. Description: Antitumor activity against […] xenografted in C57BL/6 mouse assessed as tumor suppression at 5 mg/kg, iv administered for 14 days and measured every two days relative to control. The format is functional. Particulars: C57BL/6, CT26, iv, 336 h, time 14 day, read-out: GI.
As for `Cc1noc(C)c1-c1ccc2c(c1)C(c1ccccc1)N(Cc1cn(CCOCCOCCOCCn3cc(CN4C(=O)N(C)c5ccc(-c6c(C)noc6C)cc5C4c4ccccc4)nn3)nn1)C(=O)N2C` (stereo not given), the inhibition in vivo at 5 mg/kg came out at 68%.

Tested on in another data set: not listed separately
The data set is described as follows: Toxicity in C57BL/6 mouse xenografted with mouse CT26 cells assessed as body weight at 20 mg/kg, ip administered for 14 days and measured every two days. Particulars: in vivo, 336 h.
For `Cc1noc(C)c1-c1ccc2c(c1)C(c1ccccc1)N(Cc1cn(CCOCCOCCOCCn3cc(CN4C(=O)N(C)c5ccc(-c6c(C)noc6C)cc5C4c4ccccc4)nn3)nn1)C(=O)N2C` (stereo not given), the Activity entry was “Non-Toxic”.

The next data set relates to CT26. The data set is described as follows: Antitumor activity against mouse CT26 cells xenografted in C57BL/6 mouse assessed as tumor suppression at 20 mg/kg, ip administered for 14 days and measured every two days relative to control. As to conditions: C57BL/6, CT26, ip, 336 h, read-out: GI.
For the compound `Cc1noc(C)c1-c1ccc2c(c1)C(c1ccccc1)N(Cc1cn(CCOCCOCCOCCn3cc(CN4C(=O)N(C)c5ccc(-c6c(C)noc6C)cc5C4c4ccccc4)nn3)nn1)C(=O)N2C` (stereo not given), the inhibition in vivo at 20 mg/kg was found to be 56.1%.

The next data set concerns CT26. Description: Anticancer activity against mouse CT26 cells xenografted in C57BL/6 mouse assessed as decrease in […] expression at 20 mg/kg, ip administered for 14 days by hematoxylin staining based immunohistochemical analysis. Particulars: time 14.0 day.
Regarding `Cc1noc(C)c1-c1ccc2c(c1)C(c1ccccc1)N(Cc1cn(CCOCCOCCOCCn3cc(CN4C(=O)N(C)c5ccc(-c6c(C)noc6C)cc5C4c4ccccc4)nn3)nn1)C(=O)N2C` (stereo not given), the result was Active.

In a further data set the test system is CT26. The data set is described as follows: Anticancer activity against mouse CT26 cells xenografted in C57BL/6 mouse assessed as decrease in c-myc expression at 20 mg/kg, ip administered for 14 days by hematoxylin staining based immunohistochemical analysis. Particulars: time 14.0 day.
On to `Cc1noc(C)c1-c1ccc2c(c1)C(c1ccccc1)N(Cc1cn(CCOCCOCCOCCn3cc(CN4C(=O)N(C)c5ccc(-c6c(C)noc6C)cc5C4c4ccccc4)nn3)nn1)C(=O)N2C` (stereo not given), for which the outcome was Active.

A further data set has as its system CT26. The data set is described as follows: Anticancer activity against mouse CT26 cells xenografted in C57BL/6 mouse assessed as upregulation in HEXIM1 expression at 20 mg/kg, ip administered for 14 days by hematoxylin staining based immunohistochemical analysis. As to conditions: time 14.0 day.
Take `Cc1noc(C)c1-c1ccc2c(c1)C(c1ccccc1)N(Cc1cn(CCOCCOCCOCCn3cc(CN4C(=O)N(C)c5ccc(-c6c(C)noc6C)cc5C4c4ccccc4)nn3)nn1)C(=O)N2C` (stereo not given): the outcome was Active.

These data come from ChEMBL document CHEMBL4725468, “Identification of 3,5-Dimethylisoxazole Derivatives as BRD4 Inhibitors for the Treatment of Colorectal Cancer” (ACS Med Chem Lett, 2020).
